Laboratory results as given in ChEMBL document CHEMBL5357047, “The development of thymol-isatin hybrids as broad-spectrum antibacterial agents with potent anti-MRSA activity” (RSC Med Chem, 2024).
Values after ≈ are worked out from the molar mass of the structure shown.

Experiments:
Assay type in all cases: functional
Klebsiella pneumoniae [1] = assay: Antibacterial activity against Klebsiella pneumoniae MTCC 109 assessed as inhibition of bacterial growth at 50 uM measured after 48 hrs by agar well diffusion method; conditions: read-out: IZ
Klebsiella pneumoniae [2] = assay: Antibacterial activity against clinically isolated Klebsiella pneumoniae RBRJ024 assessed as inhibition of bacterial growth at 50 uM measured after 48 hrs by agar well diffusion method; conditions: read-out: IZ
Klebsiella pneumoniae [3] = assay: Antibacterial activity against clinically isolated Klebsiella pneumoniae RBRJ019 assessed as inhibition of bacterial growth at 50 uM measured after 48 hrs by agar well diffusion method; conditions: read-out: IZ
Staphylococcus aureus [4] = assay: Antibacterial activity against clinically isolated Staphylococcus aureus RBRJ010 assessed as inhibition of bacterial growth at 50 uM measured after 48 hrs by agar well diffusion method; conditions: read-out: IZ
[5] = tested on: Staphylococcus epidermidis; assay: Antibacterial activity against Staphylococcus epidermidis MTCC 435 assessed as inhibition of bacterial growth at 50 uM measured after 48 hrs by agar well diffusion method; conditions: read-out: IZ
Escherichia coli [6] = assay: Antibacterial activity against clinically isolated Escherichia coli RBRJ013 assessed as inhibition of bacterial growth at 50 uM measured after 48 hrs by agar well diffusion method; conditions: read-out: IZ
Escherichia coli [7] = assay: Antibacterial activity against clinically isolated Escherichia coli RBRJ005 assessed as inhibition of bacterial growth at 50 uM measured after 48 hrs by agar well diffusion method; conditions: read-out: IZ
Acinetobacter baumannii = assay: Antibacterial activity against clinically isolated Acinetobacter baumannii RBRJ027 assessed as inhibition of bacterial growth at 50 uM measured after 48 hrs by agar well diffusion method; conditions: read-out: IZ
Enterobacter cloacae = assay: Antibacterial activity against clinically isolated Enterobacter cloacae RBRJ017 assessed as inhibition of bacterial growth at 50 uM measured after 48 hrs by agar well diffusion method; conditions: read-out: IZ
Pseudomonas aeruginosa = assay: Antibacterial activity against Pseudomonas aeruginosa MTCC 424 assessed as inhibition of bacterial growth at 50 uM measured after 48 hrs by agar well diffusion method; conditions: read-out: IZ
Enterococcus faecalis [8] = assay: Antibacterial activity against clinically isolated Enterococcus faecalis RBRJ015 assessed as inhibition of bacterial growth at 50 uM measured after 48 hrs by agar well diffusion method; conditions: read-out: IZ
Staphylococcus aureus [9] = assay: Antibacterial activity against clinically isolated Methicillin-resistant Staphylococcus aureus assessed as inhibition of bacterial growth at 50 uM measured after 48 hrs by agar well diffusion method; conditions: read-out: IZ
Staphylococcus aureus [10] = assay: Antibacterial activity against Methicillin-resistant Staphylococcus aureus ATCC 33591 assessed as inhibition of bacterial growth at 50 uM measured after 48 hrs by agar well diffusion method; conditions: read-out: IZ
Outline: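 Agar well diffusion on Mueller Hinton agar seeded with bacteria at 0.5 McFarland. […] Incubated 48 h at 37 °C aerobically; zone of inhibition diameter (mm) measured. Triplicate.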

Staphylococcus aureus [11] = assay: Antibacterial activity against Staphylococcus aureus MTCC 740 assessed as inhibition of bacterial growth at 50 uM measured after 48 hrs by agar well diffusion method; conditions: read-out: IZ
Enterococcus faecalis [12] = assay: Antibacterial activity against Enterococcus faecalis MTCC 439 assessed as inhibition of bacterial growth at 50 uM measured after 48 hrs by agar well diffusion method; conditions: read-out: IZ
Escherichia coli [13] = assay: Antibacterial activity against Escherichia coli MTCC 119 assessed as inhibition of bacterial growth at 50 uM measured after 48 hrs by agar well diffusion method; conditions: read-out: IZ
Staphylococcus aureus [14] = assay: Antibacterial activity against clinically isolated Staphylococcus aureus RBRJ010 assessed as inhibition of bacterial growth measured after 48 hrs by broth microdilution method
Staphylococcus aureus [15] = assay: Bactericidal activity against clinically isolated Staphylococcus aureus RBRJ010 assessed as inhibition of bacterial growth measured after 48 hrs by agar plate method
Outline: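 MBC: 10 μL from wells showing no INT colour change after broth microdilution subcultured on drug-free Mueller Hinton agar, 48 h at 37 °C aerobically; lowest concentration with no visible growth taken as MBC (μM). Triplicate.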

Staphylococcus aureus [16] = assay: Bactericidal activity against Staphylococcus aureus MTCC 740 assessed as inhibition of bacterial growth measured after 48 hrs by agar plate method
Outline: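 MBC: aliquots from microdilution wells without colour change subcultured on drug-free Mueller Hinton agar, 48 h at 37 °C aerobically. MBC is the lowest concentration with no visible growth. Triplicate.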

Staphylococcus aureus [17] = assay: Antibacterial activity against Staphylococcus aureus MTCC 740 assessed as inhibition of bacterial growth measured after 48 hrs by broth microdilution method

| Structure (SMILES) | zone of inhibition at 50 µM (Klebsiella pneumoniae [1]) [mm] | zone of inhibition at 50 µM (Klebsiella pneumoniae [2]) [mm] | zone of inhibition at 50 µM (Klebsiella pneumoniae [3]) [mm] | zone of inhibition at 50 µM (Staphylococcus aureus [4]) [mm] | zone of inhibition at 50 µM [5] [mm] | zone of inhibition at 50 µM (Escherichia coli [6]) [mm] | zone of inhibition at 50 µM (Escherichia coli [7]) [mm] | zone of inhibition at 50 µM (Acinetobacter baumannii) [mm] | zone of inhibition at 50 µM (Enterobacter cloacae) [mm] | zone of inhibition at 50 µM (Pseudomonas aeruginosa) [mm] | zone of inhibition at 50 µM (Enterococcus faecalis [8]) [mm] | zone of inhibition at 50 µM (Staphylococcus aureus [9]) [mm] | zone of inhibition at 50 µM (Staphylococcus aureus [10]) [mm] | zone of inhibition at 50 µM (Staphylococcus aureus [11]) [mm] | zone of inhibition at 50 µM (Enterococcus faecalis [12]) [mm] | zone of inhibition at 50 µM (Escherichia coli [13]) [mm] | MIC (Staphylococcus aureus [14]) [µM] | MBC (Staphylococcus aureus [15]) [µM] | MBC (Staphylococcus aureus [16]) [µM] | MIC (Staphylococcus aureus [17]) [µM] |
| --- | --- | --- | --- | --- | --- | --- | --- | --- | --- | --- | --- | --- | --- | --- | --- | --- | --- | --- | --- | --- |
| Cc1ccc(C(C)C)c(OCc2cn(CCCCN3C(=O)C(=O)c4cc(C)ccc43)nn2)c1 | 15.4 | 12.2 | 13.2 | 14.6 | 11.4 | 11.4 | 13.1 | 10.4 | 11.6 | 12.9 | 15.3 | 15.8 | 14.2 | 19.5 | 12.4 | 15.5 |  |  |  |  |
| Cc1ccc(C(C)C)c(OCc2cn(CCN3C(=O)C(=O)c4cc(Cl)ccc43)nn2)c1 | 15.1 | 13.6 | 15.2 | 19.6 | 16.2 | 13.1 | 13.2 | 12 | 14.2 | 14.1 | 15.2 | 14.3 | 14.6 | 19.3 | 11.2 | 13.6 |  |  |  |  |
| Cc1ccc(C(C)C)c(OCc2cn(CCCCN3C(=O)C(=O)c4cc(Br)ccc43)nn2)c1 | 13.5 | 10.9 | 11.4 | 11.2 | 14.2 | 11 | 11.8 | 10.7 | 11.1 | 11.3 | 13.8 | 13.5 | 13.1 | 18.1 | 10.3 | 11.1 |  |  |  |  |
| Cc1ccc(C(C)C)c(OCc2cn(CCCCN3C(=O)C(=O)c4cc(I)ccc43)nn2)c1 | 12.2 | 10.1 | 10.7 | 11.9 | 13.5 | 10.9 | 10.4 | 10.1 | 10.2 | 10.6 | 11.2 | 13.5 | 14 | 16.9 | 10.1 | 10.2 |  |  |  |  |
| Cc1ccc(C(C)C)c(OCc2cn(CCCCN3C(=O)C(=O)c4cc(F)ccc43)nn2)c1 | 14.4 | 11.3 | 13.2 | 12.2 | 15.1 | 11.1 | 12.2 | 11.8 | 12.5 | 12.2 | 14.6 | 16.2 | 16.4 | 19.2 | 10 | 11.2 |  |  |  |  |
| Cc1ccc(C(C)C)c(OCc2cn(CCN3C(=O)C(=O)c4cc(Br)ccc43)nn2)c1 | 13.2 | 12.3 | 11.2 | 16.4 | 15.3 | 13.2 | 12.5 | 12.5 | 13.3 | 14 | 12.4 | 14.2 | 13.3 | 16.2 | 13.6 | 12.5 |  |  |  |  |
| Cc1ccc(C(C)C)c(OCc2cn(CCN3C(=O)C(=O)c4cc(C)ccc43)nn2)c1 | 16.6 | 15.7 | 15.4 | 21.2 | 19.6 | 11.4 | 12.7 | 12.7 | 14.2 | 11.3 | 16.3 | 16.2 | 16 | 18.2 | 14.3 | 17.1 | 31.2 (≈ 13.1 µg/mL) | 62.5 (≈ 26.2 µg/mL) |  |  |
| Cc1ccc(C(C)C)c(OCc2cn(CCN3C(=O)C(=O)c4cc(I)ccc43)nn2)c1 | 12.7 | 12.2 | 11.6 | 14.1 | 13.4 | 11.3 | 10.3 | 12.1 | 13.1 | 10.4 | 12.9 | 13.2 | 13.1 | 15.2 | 12.2 | 11.3 |  |  |  |  |
| COc1ccc2c(c1)C(=O)C(=O)N2CCCCn1cc(COc2cc(C)ccc2C(C)C)nn1 | 14.7 | 11.3 | 12.2 | 13.2 | 12.6 | 11.3 | 14.2 | 10.2 | 10.9 | 11.3 | 13.2 | 15.2 | 13.2 | 19 | 11.2 | 14.4 |  |  |  |  |
| Cc1ccc(C(C)C)c(OCc2cn(CCCCN3C(=O)C(=O)c4ccccc43)nn2)c1 | 15.2 | 15.6 | 14.4 | 16.2 | 16.2 | 11.5 | 13.6 | 11.2 | 12.6 | 13.7 | 17.6 | 19.6 | 19 | 22.1 | 13.2 | 16.5 |  |  | 31.2 (≈ 13.5 µg/mL) | 15.6 (≈ 6.75 µg/mL) |
| Cc1ccc(C(C)C)c(OCc2cn(CCN3C(=O)C(=O)c4cc(F)ccc43)nn2)c1 | 15.2 | 13.2 | 14.2 | 19.2 | 17.3 | 14.2 | 14.3 | 11.9 | 14.2 | 14.2 | 19.3 | 16.6 | 15.3 | 20.3 | 15.1 | 13.3 |  |  | 125 (≈ 52.8 µg/mL) | 62.5 (≈ 26.4 µg/mL) |
| Cc1ccc(C(C)C)c(OCc2cn(CCCCN3C(=O)C(=O)c4cc(Cl)ccc43)nn2)c1 | 13.2 | 10.3 | 12.3 | 12.6 | 14.3 | 11.4 | 12.3 | 11.1 | 11.5 | 12.4 | 13.4 | 14.2 | 13.6 | 18.4 | 11.2 | 10.3 |  |  |  |  |
